Source: ChEMBL document CHEMBL3616436, “Synthesis, cytotoxicity and antimicrobial activity of thiourea derivatives incorporating 3-(trifluoromethyl)phenyl moiety” (Eur J Med Chem, 2015)
≈ marks a conversion by molar mass, not a printed value. Calls of active or inactive are those of the source. No cut-off for these calls is given here.

Key:
[1] = Cytotoxicity against human MT4 cells; format: cell-based
[2] = test system: Vesicular stomatitis virus; experiment: Antiviral activity against Vesicular stomatitis virus ATCC VR 1540 infected in African green monkey Vero 76 cells assessed as reduction of virus-plaque formation after 2 days by crystal violet staining; format: functional, organism-based; details: ATCC VR 1540, Vero, 48 h
[3] = test system: Human immunodeficiency virus 1; experiment: Antiviral activity against HIV1 3B infected in human MT4 cells assessed as protection against virus-induced cytopathogenicity by MTT assay; format: functional, organism-based; details: Human immunodeficiency virus 1, 3B
[4] = Cytotoxicity against bovine MDBK cells assessed as cell viability after 48 to 96 hrs by MTT assay; format: cell-based, Bos taurus; details: cattle
[5] = Antiviral activity against Bovine viral diarrhea virus 1-NADL ATCC VR-534 infected in MDBK cells assessed as protection against virus-induced cytopathogenicity after 3 to 4 days by MTT assay; format: functional, cell-based; details: Bovine viral diarrhea virus isolates and strains, ATCC VR-534, MDBK
How it was run: (§1)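 Cells seeded in 96-well plates (BHK 5x10^4, MDBK 3x10^4 cells/well), grown overnight to confluence, infected at m.o.i. 0.01 (BHK for Reo-1, MDBK for BVDV); serial compound dilutions in maintenance medium with 0.5% inactivated FBS added after 1 h; viability by MTT after 3–4 days at 37°C; EC50 for 50% protection by linear regression.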

[6] = Cytotoxicity against BHK cells assessed as cell viability after 48 to 96 hrs by MTT assay; format: cell-based, Mesocricetus auratus; details: hamster
[7] = test system: Yellow fever virus; experiment: Antiviral activity against Yellow fever virus 17D infected in BHK cells assessed as protection against virus-induced cytopathogenicity after 3 to 4 days by MTT assay; format: functional, cell-based
[8] = test system: Mammalian orthoreovirus 1; experiment: Antiviral activity against Reovirus type-1 ATCC VR-214 infected in BHK cells assessed as protection against virus-induced cytopathogenicity after 3 to 4 days by MTT assay; format: functional, cell-based; details: Mammalian orthoreovirus 1, ATCC VR-214, BHK; how it was run: as §1
[9] = Cytotoxicity against African green monkey Vero 76 cells assessed as cell viability after 48 to 96 hrs by crystal violet staining; format: cell-based; details: chlorocebus sabaeus
[10] = test system: Coxsackievirus B5; experiment: Antiviral activity against Human coxsackievirus B5 ATCC VR-29 infected in African green monkey Vero 76 cells assessed as reduction of virus-plaque formation after 3 days by crystal violet staining; format: functional, organism-based; details: Enterovirus B, ATCC VR-29, Vero, 72 h
How it was run: (§2)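 Plaque reduction: Vero-76 at 2x10^5 cells/well grown to confluent monolayers, infected 2 h at 50–100 PFU/well; after removing unadsorbed virus, overlay of D-MEM, 1% inactivated FBS, 0.75% methylcellulose with or without serial compound dilutions; 3 days at 37°C, fixed and stained with crystal violet in 50% ethanol, plaques counted; EC50 by linear regression.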

[11] = test system: Poliovirus 1; experiment: Antiviral activity against Poliovirus type 1 ATCC VR-1562 infected in African green monkey Vero 76 cells assessed as reduction of virus-plaque formation after 2 days by crystal violet staining; format: functional, organism-based; details: Enterovirus C, ATCC VR-1562, Vero, 48 h
[12] = test system: Vaccinia virus; experiment: Antiviral activity against Human Vaccinia virus ATCC VR-1549 infected in African green monkey Vero 76 cells assessed as reduction of virus-plaque formation after 3 days by crystal violet staining; format: functional, organism-based; details: Orthopoxvirus vaccinia, ATCC VR-1549, Vero, 72 h
[13] = test system: Human alphaherpesvirus 1; experiment: Antiviral activity against Human herpesvirus 1 KOS ATCC VR-1493 infected in African green monkey Vero 76 cells assessed as reduction of virus-plaque formation after 3 days by crystal violet staining; format: functional, organism-based; details: Human alphaherpesvirus 1, KOS ATCC VR1493, Vero, 72 h; how it was run: as §2
[14] = test system: Escherichia coli; experiment: Antimicrobial activity against Escherichia coli ATCC 10538 after 18 hrs by twofold serial microdilution method; format: functional, organism-based
[15] = test system: Escherichia coli; experiment: Antimicrobial activity against Escherichia coli ATCC 25922 after 18 hrs by twofold serial microdilution method; format: functional, organism-based
[16] = test system: Escherichia coli; experiment: Antimicrobial activity against Escherichia coli NCTC 8196 after 18 hrs by twofold serial microdilution method; format: functional, organism-based
[17] = test system: Pseudomonas aeruginosa; experiment: Antimicrobial activity against Pseudomonas aeruginosa ATCC 15442 after 18 hrs by twofold serial microdilution method; format: functional, organism-based
[18] = test system: Pseudomonas aeruginosa; experiment: Antimicrobial activity against Pseudomonas aeruginosa NCTC 6749 after 18 hrs by twofold serial microdilution method; format: functional, organism-based
[19] = test system: Pseudomonas aeruginosa; experiment: Antimicrobial activity against Pseudomonas aeruginosa ATCC 27863 after 18 hrs by twofold serial microdilution method; format: functional, organism-based
[20] = test system: Bordetella bronchiseptica; experiment: Antimicrobial activity against Bordetella bronchiseptica ATCC 4617 after 18 hrs by twofold serial microdilution method; format: functional, organism-based
[21] = test system: Candida albicans; experiment: Antimicrobial activity against Candida albicans ATCC 10231 after 24 hrs by twofold serial microdilution method; format: functional, organism-based
[22] = test system: Candida albicans; experiment: Antimicrobial activity against Candida albicans ATCC 90028 after 24 hrs by twofold serial microdilution method; format: functional, organism-based
[23] = test system: Candida parapsilosis; experiment: Antimicrobial activity against Candida parapsilosis ATCC 22019 after 24 hrs by twofold serial microdilution method; format: functional, organism-based
[24] = test system: Staphylococcus aureus; experiment: Antimicrobial activity against Staphylococcus aureus NCTC 4163 at 400 ug after 18 hrs by disc-diffusion method; format: functional; details: NCTC 4163, 18 h, read-out: IZ
How it was run: (§3)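 Disc diffusion on Mueller-Hinton II agar per CLSI; 9 mm paper discs loaded with 400 µg compound from DMSO solution, dried, placed on agar; growth inhibition zone diameter read after 18 h at 35°C.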

[25] = test system: Staphylococcus aureus; experiment: Antimicrobial activity against Staphylococcus aureus ATCC 25923 at 400 ug after 18 hrs by disc-diffusion method; format: functional; details: ATCC 25923, 18 h, read-out: IZ; how it was run: as §3
[26] = test system: Staphylococcus aureus; experiment: Antimicrobial activity against Staphylococcus aureus ATCC 6538 at 400 ug after 18 hrs by disc-diffusion method; format: functional; details: ATCC 6538, 18 h, read-out: IZ; how it was run: as §3
[27] = test system: Staphylococcus aureus; experiment: Antimicrobial activity against Staphylococcus aureus ATCC 29213 at 400 ug after 18 hrs by disc-diffusion method; format: functional; details: ATCC 29213, 18 h, read-out: IZ; how it was run: as §3
[28] = test system: Staphylococcus epidermidis; experiment: Antimicrobial activity against Staphylococcus epidermidis ATCC 12228 at 400 ug after 18 hrs by disc-diffusion method; format: functional; details: ATCC 12228, 18 h, read-out: IZ; how it was run: as §3
[29] = test system: Staphylococcus epidermidis; experiment: Antimicrobial activity against Staphylococcus epidermidis ATCC 35984 at 400 ug after 18 hrs by disc-diffusion method; format: functional; details: ATCC 35984, 18 h, read-out: IZ; how it was run: as §3
[30] = test system: Bacillus subtilis; experiment: Antimicrobial activity against Bacillus subtilis ATCC 6633 at 400 ug after 18 hrs by disc-diffusion method; format: functional; details: ATCC 6633, 18 h, read-out: IZ; how it was run: as §3
[31] = test system: Bacillus cereus; experiment: Antimicrobial activity against Bacillus cereus ATCC 11778 at 400 ug after 18 hrs by disc-diffusion method; format: functional; details: ATCC 11778, 18 h, read-out: IZ; how it was run: as §3
[32] = test system: Enterococcus hirae; experiment: Antimicrobial activity against Enterococcus hirae ATCC 10541 at 400 ug after 18 hrs by disc-diffusion method; format: functional; how it was run: as §3
[33] = test system: Enterococcus faecalis; experiment: Antimicrobial activity against Enterococcus faecalis ATCC 29212 at 400 ug after 18 hrs by disc-diffusion method; format: functional; details: ATCC 29212, 18 h, read-out: IZ; how it was run: as §3
[34] = test system: Micrococcus luteus; experiment: Antimicrobial activity against Micrococcus luteus ATCC 10240 at 400 ug after 18 hrs by disc-diffusion method; format: functional; details: ATCC 10240, 18 h, read-out: IZ; how it was run: as §3
[35] = test system: Micrococcus luteus; experiment: Antimicrobial activity against Micrococcus luteus ATCC 9341 at 400 ug after 18 hrs by disc-diffusion method; format: functional; details: ATCC 9341, 18 h, read-out: IZ; how it was run: as §3
[36] = test system: Proteus vulgaris; experiment: Antimicrobial activity against Proteus vulgaris NCTC 4635 at 400 ug after 18 hrs by disc-diffusion method; format: functional; how it was run: as §3
[37] = test system: Staphylococcus aureus; experiment: Antimicrobial activity against Staphylococcus aureus NCTC 4163 after 18 hrs by twofold serial microdilution method; format: functional; details: NCTC 4163, 18 h
[38] = test system: Staphylococcus aureus; experiment: Antimicrobial activity against Staphylococcus aureus ATCC 25923 after 18 hrs by twofold serial microdilution method; format: functional; details: ATCC 25923, 18 h
[39] = test system: Staphylococcus aureus; experiment: Antimicrobial activity against Staphylococcus aureus ATCC 6538 after 18 hrs by twofold serial microdilution method; format: functional; details: ATCC 6538, 18 h
[40] = test system: Staphylococcus aureus; experiment: Antimicrobial activity against Staphylococcus aureus ATCC 29213 after 18 hrs by twofold serial microdilution method; format: functional; details: ATCC 29213, 18 h
[41] = test system: Staphylococcus epidermidis; experiment: Antimicrobial activity against Staphylococcus epidermidis ATCC 12228 after 18 hrs by twofold serial microdilution method; format: functional; details: ATCC 12228, 18 h
[42] = test system: Staphylococcus epidermidis; experiment: Antimicrobial activity against Staphylococcus epidermidis ATCC 35984 after 18 hrs by twofold serial microdilution method; format: functional; details: ATCC 35984, 18 h
[43] = test system: Mycobacterium tuberculosis; experiment: Antimycobacterial activity against Mycobacterium tuberculosis H37Rv ATCC 25618; format: functional
How it was run: (§4)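 Classical test-tube successive-dilution method in Youmans' modification of Proskauer and Beck liquid medium with 10% bovine serum. Inoculum came from 14-day cultures. DMSO stock was 10 mg/mL, diluted geometrically in medium. Tubes were incubated at 37 °C. Concentrations tested were 3.1, 6.2, 12.5, 25, 50 and 100 µg/ml. MIC is the minimum concentration inhibiting growth relative to compound-free tubes.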

[44] = test system: Mycobacterium tuberculosis; experiment: Antimycobacterial activity against drug-sensitive Mycobacterium tuberculosis Spec. 192; format: functional; how it was run: as §4

CC(=O)NC(=S)Nc1cccc(C(F)(F)F)c1
CC50 [1]: > 100 µM
EC50 [2]: > 100 µM
EC50 [3]: > 100 µM
CC50 [4]: > 100 µM
EC50 [5]: > 100 µM
CC50 [6]: > 100 µM
EC50 [7]: > 100 µM
EC50 [8]: > 100 µM
CC50 [9]: > 100 µM
EC50 [10]: > 100 µM
EC50 [11]: > 100 µM
EC50 [12]: > 100 µM
EC50 [13]: > 100 µM
Activity [14]: inactive
Activity [15]: inactive
Activity [16]: inactive
Activity [17]: inactive
Activity [18]: inactive
Activity [19]: inactive
Activity [20]: inactive
Activity [21]: inactive
Activity [22]: inactive
Activity [23]: inactive

O=C(NC(=S)Nc1cccc(C(F)(F)F)c1)c1ccccc1
CC50 [1]: > 100 µM
EC50 [2]: > 100 µM
EC50 [3]: > 100 µM
CC50 [4]: > 100 µM
EC50 [5]: > 100 µM
CC50 [6]: > 100 µM
EC50 [7]: > 100 µM
EC50 [8]: > 100 µM
CC50 [9]: > 100 µM
EC50 [10]: > 100 µM
EC50 [11]: > 100 µM
EC50 [12]: > 100 µM
EC50 [13]: > 100 µM
zone of inhibition at 400 µg/disc [24]: 17 mm
zone of inhibition at 400 µg/disc [25]: 17 mm
zone of inhibition at 400 µg/disc [26]: 17 mm
zone of inhibition at 400 µg/disc [27]: 17 mm
zone of inhibition at 400 µg/disc [28]: 17 mm
zone of inhibition at 400 µg/disc [29]: 16 mm
zone of inhibition at 400 µg/disc [30]: 17 mm
zone of inhibition at 400 µg/disc [31]: 14 mm
inhibition zone (IZ) [32]: inactive
zone of inhibition at 400 µg/disc [33]: 12 mm
zone of inhibition at 400 µg/disc [34]: 19 mm
zone of inhibition at 400 µg/disc [35]: 17 mm
inhibition zone (IZ) [36]: inactive
MIC [37]: 32 µg/mL (≈ 98.7 µM)
MIC [38]: 32 µg/mL (≈ 98.7 µM)
MIC [39]: 32 µg/mL (≈ 98.7 µM)
MIC [40]: 32 µg/mL (≈ 98.7 µM)
MIC [41]: 64 µg/mL (≈ 197 µM)
MIC [42]: 64 µg/mL (≈ 197 µM)
MIC [43]: > 100 µg/mL
MIC [44]: > 100 µg/mL
